# Measurements pooled from the literature.
# Protocols differ between the studies behind these lines.
# Target: Serine/threonine-protein kinase PAK 2 (PAK2, Homo sapiens, UniProt Q13177)
SMILES,effect on,mode,technique,tested at,endpoint,value
O=S(=O)(NC1CCC(c2cc(F)ccc2F)(S(=O)(=O)c2ccc(Cl)cc2)CC1)C(F)(F)F (centres unmarked),cell-free assay,,competition with immobilised ligand,1 µM,remaining binding,100%
COc1cc(/C=C/C(=O)CC(=O)/C=C/c2ccc(O)c(OC)c2)ccc1O,enzyme activity,inhibitor,,1 µM,activity vs control,84%
Oc1cccc(-c2nc(N3CCOCC3)c3oc4ncccc4c3n2)c1,enzyme activity,inhibitor,,10 µM,remaining activity,106%
CSc1nc(C)c(-c2ccnc(Nc3ccc(N4CCOCC4)cc3)c2)[nH]1,enzyme activity,inhibitor,,10 µM,inhibition,1.4%
Cc1nc(N2CC[C@@H](O)C2)ncc1-c1cc(C(F)(F)F)cc2[nH]ncc12,cell-free assay,,competition with immobilised ligand,1 µM,remaining binding,100%
CNC(=O)c1cc(Oc2ccc(NC(=O)Nc3ccc(Cl)c(C(F)(F)F)c3)cc2)ccn1,cell-free assay,,,0.5 µM,remaining signal,101%
C=CC(=O)Nc1cc(Nc2nccc(Nc3cc(Cl)c(F)cc3C(C)(C)O)n2)c(OC)cc1N1CC[C@@H](N(C)C)C1,enzyme activity,inhibitor,,1 µM,inhibition,5%
Cc1noc([C@H]2C[C@@H](c3ccc(C(F)(F)F)cc3)CN(C(=O)N3CCS(=O)(=O)C3)C2)n1,cell-free assay,,competition with immobilised ligand,1 µM,remaining binding,87%
N#CCCc1ccc2c(c1)-c1[nH]c3ccc([N+](=O)[O-])cc3c1CC(=O)N2,cell-free assay,,,0.5 µM,remaining signal,55.6%
CCCOc1ccc(OC)c(F)c1C(=O)c1ccc(C(=O)N[C@@H]2CNC[C@H]2NC(=O)c2ccc3[nH]ncc3c2)cc1,enzyme activity,inhibitor,,10 µM,remaining activity,74%
COc1cc(Nc2c(C#N)cnc3cc(OCCCN4CCN(C)CC4)c(OC)cc23)c(Cl)cc1Cl,cell-free assay,,,0.5 µM,remaining signal,69.4%
Cc1ccc(Nc2nccc(N(C)c3ccc4c(C)n(C)nc4c3)n2)cc1S(N)(=O)=O,enzyme activity,inhibitor,,0.3 µM,inhibition,1%
O=C(Nc1cnn(-c2csc(C(=O)NC3COC3)c2)c1)Nc1ccccc1Cl,enzyme activity,inhibitor,,5 µM,remaining activity,90.1%
COc1cc(Nc2cnc(C#N)c(O[C@H](C)CN(C)C)n2)ncc1-c1cnn(C)c1,enzyme activity,inhibitor,radiometric,1 µM,remaining activity,100%
COc1ccc2c(c1)O[C@H](c1ccc(OC)c(OC)c1)C[C@@H]2NC(=O)C1(c2ccc3c(c2)OC(F)(F)O3)CC1,cell-free assay,,competition with immobilised ligand,1 µM,remaining binding,100%
COc1cc2ncnc(Nc3ccc(Oc4ccccc4)cc3C)c2cc1OC,enzyme activity,inhibitor,,1 µM,inhibition,2%
CCOc1cc(-c2nncn2C)ccc1Nc1ncc2cc(C)nc(NCC(C)(C)C)c2n1,enzyme activity,inhibitor,FRET,1 µM,inhibition,< 15%
Cn1cc(Cl)c2c(Oc3c(F)cc(Nc4cc(Cl)nc(N)n4)cc3F)ccnc21,cell-free assay,,competition with immobilised ligand,0.1 µM,remaining binding,100%
CCN(CC)c1ccc(C2=NNC(=O)CC2C)cc1[N+](=O)[O-] (centres unmarked),enzyme activity,inhibitor,,10 µM,remaining activity,98%
Cc1c(NC(=O)c2cc(C(N)=O)nc3cc(F)ccc23)c(C(F)(F)F)nn1Cc1ccc(C#N)cc1,cell-free assay,,competition with immobilised ligand,1 µM,remaining binding,88%
Cc1cc(NC(=O)c2cccc3cc(-c4cccc5[nH]nc(N)c45)ccc23)ccc1F,enzyme activity,inhibitor,,0.1 µM,activity vs control,98%
Cc1ccc(NC(=O)c2ccc(C)c(C(F)(F)F)c2)cc1C#Cc1nn(C2CCC(O)CC2)c2ncnc(N)c12 (centres unmarked),cell-free assay,,,10 µM,remaining signal,68%
CC(C)(C)c1nc(-c2cccc(NS(=O)(=O)c3c(F)cccc3F)c2F)c(-c2ccnc(N)n2)s1,enzyme activity,inhibitor,radiometric,1 µM,remaining activity,88%
